Compounds with a hit are over-represented: about 5.7% of the library has one in this group of screens.
Beta apoptosis: inhibitors of cytokine-induced beta cell apoptosis, primary screen, luminescence. INS-1E cytokine-induced death, ATP luminescence, 48 h; percent of positive-control rescue, neutral wells zero. hit rate 0.8% among 300,000. protection from apoptosis, % (concentration not given with the values);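 active = Every replicate reaches about 75%, or at least half do and their mean reaches it too, limit read from the data; inconclusive = At least half of replicates reach the limit but their mean does not; inactive = Under half of replicates reach the limit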;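 note: 0% = cytokine-treated negative control wells and 100% = positive control rescue; higher means more ATP so stronger rescue from cytokine killing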
T cruzi repl: inhibitors of intracellular T. cruzi growth, primary screen, luminescence, NIH3T3 host cells. T. cruzi beta-gal in NIH3T3, 90 h. inhibition, % (test concentration not listed). hit rate 1.4% among 300,000. AID 1885, 2009;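 active = mean inhibition across valid replicates above about 55%, limit read from the data; inconclusive = mean below that limit but half or more replicates reach it; inactive = mean below it, under half of replicates reach it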;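 note: signal also drops with host cell toxicity which is not excluded here; 0% = plate median of DMSO wells and 100% = zero luminescence signal; higher percent means less beta-gal luminescence so fewer parasites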
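Incubation – ≥90 h infection period, 3 h prior cell attachment · System – NIH/3T3 fibroblasts plus reporter T. cruzi · Doses – compound pinned at 50 nL/well, DMSO · Read-out basis – percent inhibition of parasite-derived β-gal signal · Signal – luminescent β-galactosidase signal after 60 min lysis · Also added – 5000 T. cruzi trypomastigotes/well · Medium – Low-serum DMEM with 2% FBS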
SKKanGAS inh: S. pyogenes SKKanGAS growth inhibitors in kanamycin, primary screen, streptokinase expression inhibitor project, SKKanGAS strain, BacTiter-Glo luminescence; 6 h; inhibition, % at 7.5 µM; hit rate 1.3% among 300,000;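 active = mean replicate score, as percent of positive control median, at least 50; inconclusive = mean below 50 but one replicate at or above 50; inactive = mean and every replicate below 50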;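 note: strain carries kanamycin resistance gene driven by streptokinase promoter and grows in 40 µg/ml kanamycin; loss of luminescence reflects streptokinase promoter inhibition or plain growth inhibition; 0% = median of DMSO wells and 100% = positive control at its reference dose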
Calb FLC: C. albicans growth inhibition with fluconazole, primary screen, CaCi-2 strain, Alamar Blue fluorescence; C. albicans CaCi-2 (fluconazole-resistant clinical isolate) + fluconazole, 48 h; growth inhibition, % (test concentration not listed); hit rate 0.57% among 300,000; AID 1979, 2009;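 active = growth inhibition above about 58% in most replicates, limit read from the data, passing the limit was not always enough; inconclusive = exactly half the replicates above a set limit; inactive = most replicates below a set limit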;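 note: all wells also contain fluconazole at 8 µg/ml as a sub-toxic cotreatment; 0% = median of DMSO wells and 100% = median of geldanamycin control wells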
CSC inhib: cancer stem cell viability inhibitors, primary screen, luminescence; cancer stem cell-like cells viability; inhibition, % at 7.5 µM; hit rate 1.1% among 300,000; AID 2717, 2010; in the data active = inhibition above about 75%; inconclusive = no clear call, values can overlap the other calls; tested in HMLE shEcad cells
Mdm2-MdmX inh: inhibitors of human Mdm2-MdmX association, primary screen, cell-based, luminescence, split luciferase, SaOS-2, uHTS; Protein Mdm4 (Homo sapiens) + E3 ubiquitin-protein ligase Mdm2 (Homo sapiens), …; SaOS-2 split-luciferase Mdm2/MdmX complementation; inhibition, % at 8 µM; hit rate 3% among 330,000;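 active = inhibition of at least 50% at 8 µM in the primary screen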
Target sequence (O15151 whole entry, looked up): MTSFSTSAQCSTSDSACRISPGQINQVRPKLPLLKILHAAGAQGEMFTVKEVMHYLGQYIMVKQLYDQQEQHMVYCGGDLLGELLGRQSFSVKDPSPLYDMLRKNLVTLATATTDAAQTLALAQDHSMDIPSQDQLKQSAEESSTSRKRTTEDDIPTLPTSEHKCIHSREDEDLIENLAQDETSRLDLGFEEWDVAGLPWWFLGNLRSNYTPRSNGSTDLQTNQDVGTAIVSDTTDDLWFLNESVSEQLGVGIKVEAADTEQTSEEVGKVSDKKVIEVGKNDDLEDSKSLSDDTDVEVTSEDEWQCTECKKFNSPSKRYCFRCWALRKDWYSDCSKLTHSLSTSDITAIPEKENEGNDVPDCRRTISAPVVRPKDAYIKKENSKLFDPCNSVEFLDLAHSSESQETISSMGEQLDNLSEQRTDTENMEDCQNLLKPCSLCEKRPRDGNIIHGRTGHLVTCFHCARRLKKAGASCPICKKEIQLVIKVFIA
Target sequence (Q00987 whole entry, looked up): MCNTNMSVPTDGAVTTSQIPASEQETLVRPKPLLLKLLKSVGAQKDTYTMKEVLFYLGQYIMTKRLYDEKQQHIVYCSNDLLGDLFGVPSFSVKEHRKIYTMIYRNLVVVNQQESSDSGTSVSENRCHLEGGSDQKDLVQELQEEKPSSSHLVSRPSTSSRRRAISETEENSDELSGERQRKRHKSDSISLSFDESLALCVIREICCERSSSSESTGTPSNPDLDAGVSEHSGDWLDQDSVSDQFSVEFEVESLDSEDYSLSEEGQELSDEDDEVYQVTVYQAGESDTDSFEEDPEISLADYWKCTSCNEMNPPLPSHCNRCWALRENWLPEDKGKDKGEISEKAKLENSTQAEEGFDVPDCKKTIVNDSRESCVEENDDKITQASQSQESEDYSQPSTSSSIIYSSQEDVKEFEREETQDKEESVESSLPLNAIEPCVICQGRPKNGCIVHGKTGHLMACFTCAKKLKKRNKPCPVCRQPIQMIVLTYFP
Numbers without * were called inactive; u = inconclusive; x = not tested or not shown.

SMILES	Beta apoptosis	T cruzi repl	SKKanGAS inh	Calb FLC	CSC inhib	Mdm2-MdmX inh
O=C(NCC(c1cccs1)N1CCOCC1)c1ccc(Cl)s1 (stereo not given)	2	-36	-9	-14	78*	26
Cc1onc(-c2ccccc2)c1C(=O)NC(=S)NNC(=O)c1ccco1	4	-44	78*	-6	5	-9
O=C(CCc1ccccc1)Nc1ccc(S(=O)(=O)NC2=NCCCCC2)cc1	-1	x	x	x	-1	6
CC1CN(c2ncnc3c2oc2ccccc23)CC(C)O1 (stereo not given)	-3	-4	-3	58	4	-39
Cc1ccccc1CC(=O)Nc1cccc(S(=O)(=O)N2CCCC2)c1	-5	x	x	x	10	10
CCOC(=O)N1CCN(C(=O)c2cc3n(n2)C(C(F)(F)F)CC(c2ccc4c(c2)OCO4)N3)CC1 (stereo not given)	x	-6	54*	-11	-9	-11
Cc1nnc(C)c2c(C)n(C(c3ccccc3)c3ccccc3)c(C)c12	-4	59*	0	-3	14	-10
Cc1ccc(NC(=O)c2ccccc2OCC(=O)Nc2ccccc2F)cc1S(=O)(=O)N(C)C	11	x	x	x	x	35
CCn1cc(C(=O)O)c(=O)c2cc(F)c(N3CCN(S(=O)(=O)c4ccc5c(c4)OCCO5)CC3)cc21	4	2	60*	-9	-25	8
CC(C)N(CC(N)=O)c1ccc(S(=O)(=O)N2CCCC2)cn1	-2	x	x	x	x	23
CCOC(=O)c1ccc(NC(=O)c2nc(S(=O)(=O)Cc3ccccc3)ncc2Cl)cc1	78*	-9	82*	-2	103*	49
COc1ccc(NC(=O)C(NS(=O)(=O)c2cccs2)C(C)C)cc1Cl (stereo not given)	-8	9	21	-7	-6	6
CC/C(=C/c1ccccc1)c1cccc2[nH]c3c(OC)cccc3c12	45	17	99*	5	131*	x
Cc1cc(C)c(C(=O)N(CCN(C)C)CC2CCCN(Cc3ccccc3F)C2)o1 (stereo not given)	2	14	7	3	2	26
CCC(CO)Oc1cc(NC(=O)c2ccc(C)cc2)c2ncn(C(C)C)c2c1 (stereo not given)	-1	x	x	x	-5	29
O=C(NCC(c1cccnc1)N1CCN(c2ccccc2F)CC1)OCc1ccccc1 (stereo not given)	4	56*	-6	-17	20	-10
Cc1cc(N/N=C\c2ccccc2)nc(-c2ccccc2O)n1	19	52	25	-11	53	1
CCn1cc(C(=O)NCc2ccco2)c(=O)c2cc(S(=O)(=O)N3CCc4ccccc4C3)ccc21	5	56*	22	12	42	24
NC(=O)NC(Cc1ccccc1)C(=O)NCCCSc1ccccc1 (stereo not given)	0	-7	2	-5	3	10
Cc1cc(C)c2[nH]c(=O)c(CN(Cc3ccc4c(c3)OCO4)Cc3nnnn3C3CCCC3)cc2c1	-15	71*	10	-10	11	4
CCOC(=O)c1nn(-c2ccccc2Cl)c(=O)cc1OCC(=O)Nc1cccc(OC)c1	5	-8	53*	-1	5	44
CCCN1CC=C2C(C#N)=C(N)C(C#N)(C#N)C(c3cccc(OC)c3OC)C2C1 (stereo not given)	-2	19	1	-2	-16	7
CCOC(=O)c1c(NC(=O)Cc2ccccc2)sc2c1CCN(C)C2	-8	55*	-4	-2	-8	22
O=C(COn1nnc2ccc(C(F)(F)F)cc21)Nc1nnc(-c2ccccc2)o1	-1	-20	91*	9	24	-3
O=C(Cc1ccc(Cl)cc1)Nc1ccc(Br)cc1	-3	5	-3	42*	6	-14
SMILES	Beta apoptosis	T cruzi repl	SKKanGAS inh	Calb FLC	CSC inhib	Mdm2-MdmX inh
COc1cc(NC(=O)Cn2cnc3c(SC)nc(N)nc32)cc(OC)c1OC	0	x	x	x	10	-45
O=C(N/N=C\c1cccc(F)c1)c1ccc(Cn2cc(Br)c([N+](=O)[O-])n2)o1	-8	68*	-6	8	-8	2
COc1ccccc1NC(=O)C(C)OC(=O)C(C)SCC(=O)Nc1ccc(C)cc1 (stereo not given)	x	x	x	x	x	26
O=C(Nc1ccc(Cl)c(Cl)c1)Nc1nc(-c2ccccc2)cs1	25	64*	0	3	14	42
CCc1ccc(NC(=O)NNC(=O)c2cc3ccccc3cc2O)cc1	-7	-12	-1	u	1	11
C[C@]12c3[nH]c4cc(-c5ccco5)ccc4c3CCN1C(=O)[C@@H](CC(=O)NCc1cccc(C(F)(F)F)c1)C[C@@H]2C(=O)N1CCOCC1	x	x	x	x	x	37
O=C(/C(=C/O)N=Nc1ccccc1)c1ccncc1	4	-14	-8	11	15	20
COc1ccccc1N1CCN(C(=O)C(=O)c2cn(CC(=O)N3CCOCC3)c3ccccc23)CC1	-5	-3	20	-8	-2	1
O=C(Cn1cc(C(F)(F)F)ccc1=O)N1CCc2ccccc2C1	-4	x	x	x	x	10
CCOc1ccc(CCNC(=O)COC(=O)c2oc3ccccc3c2COC)cc1OCC	-7	x	x	x	-5	2
CC(=O)NCCNC(=O)c1ccc(Sc2ccccc2)c([N+](=O)[O-])c1	1	2	-2	1	38	16
COC(C(=O)Nc1ccnn1C1CCN(Cc2nccs2)CC1)c1ccccc1 (stereo not given)	x	-6	51*	0	-2	7
CCN1CCN(c2cc(C)c3cc(NC(=O)Cc4ccccc4OC)ccc3n2)CC1	1	71*	-6	-6	3	21
CCN(CC(=O)NCc1cccs1)C(=O)c1cc(Br)ccc1O	0	x	x	x	8	-4
c1cncc(-c2ccc3ncnc(NCc4ccc5c(c4)OCO5)c3c2)c1	-2	x	x	x	x	42
Cc1nnc(SCC(=O)Nc2cc(C(F)(F)F)ccc2N2CCOCC2)o1	3	-5	2	-6	x	-28
CCn1c2ccccc2c2cc(/C=N/O)ccc21	-4	-12	12	44	-15	8
CC1Cc2ccccc2N1C(=S)NC(=O)c1ccc(Cl)cc1Cl (stereo not given)	14	-6	61*	5	20	40
CC(CNC(=O)c1ccc(OC2CCN(Cc3ccccn3)CC2)cc1)Oc1cccnc1 (stereo not given)	100*	11	-3	4	-8	6
C=C(C)c1cccc(C(C)(C)NC(=O)NC2CCN(Cc3ccccc3)CC2)c1	5	55*	8	0	4	35
O=C(NCCCn1ccnc1)c1ccc(-c2ccccc2)cc1	97*	-19	-4	-6	-15	-5
Oc1ccc(/C=N/Nc2ccc3ccccc3c2)c(O)c1	4	4	52*	-22	6	42
